Xi reactivation = activators of inactive X chromosome reactivation, primary screen, imaging, XiGFP fibroblasts, GFP high-content imaging, set 2 | XiGFP mouse fibroblasts, % GFP-positive cells imaging, 3 d; cells co-treated with 5-aza-dC sensitizer; scaled so ellipticine positive control = 100% | activation, % at 7.58 µM | hit rate 0.055% among 360,000 | AID 743238, 2013;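 active means mean normalized replicate activation at least 10% and every replicate at or above 10%; inconclusive means only one of the two criteria met; inactive means mean below 10% and not all replicates reach 10%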;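 further: 0% = median of on-plate neutral control wells and 100% = ellipticine 6 µM median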
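Assay system: SV40-immortalized XiGFP fibroblast cells, line 68-5-11; buffer or medium: DMEM plus 5-aza-dC sensitizer; compound: one concentration, pinned; timing: compounds 3 days, fix/stain 15 min at room temperature; benchmarks: positive control ellipticine, 6 µM final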
DENV2 CPE = inhibitors of DENV2 cytopathic effect, primary screen, cell-based, plate reader, single concentration; DENV2-infected cells, cytopathic effect rescue; CPE inhibition, % at 9.99 µM; hit rate 1.7% among 350,000; in the data active means CPE inhibition above about 20%, passing the limit was not always enough; inconclusive means no clear call, values can overlap the other calls; tested in BHK-21 cells;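 further: 0% = median of neutral control wells and 100% = median of positive control wells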
S100A4 inh HTS = inhibitors of S100A4-myosin IIA peptide binding, primary screen, biochemical, fluorescence polarization, TAMRA-MyoIIA peptide | Protein S100-A4 (Homo sapiens), P26447 | inhibition, % at 10.7 µM | hit rate 0.14% among 360,000;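 active means mean inhibition of at least 70% across replicates, with every replicate also reaching that level; inconclusive means mean inhibition reaches 70% but some replicates fall short; inactive means mean inhibition below 70%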
Target sequence (P26447 whole entry, looked up): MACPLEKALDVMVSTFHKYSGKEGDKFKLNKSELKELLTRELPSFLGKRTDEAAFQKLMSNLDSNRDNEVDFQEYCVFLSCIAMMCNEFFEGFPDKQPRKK
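Test system: S100A4 monomer protein. Medium: HEPES buffer with Ca2+, pH 7.2. Reagent: fluorescent myosin IIA peptide, 5 nM. Compound dosing: single-point compound testing. Timing: 5 min between mix addition and reading. Benchmarks: DMSO neutral and TFP positive wells.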
E-selectin induc = E-selectin induction in HUVECs, primary screen, imaging, HUVEC, immunofluorescence imaging, single point; P16581; normalized: neutral wells 0, TNF-alpha wells 100; activation, % at 7.58 µM; hit rate 0.37% among 260,000; AID 686992, 2013;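 active means mean E-selectin-positive cell signal at least 10% of the positive control, reached in at least 60% of replicates, without over 20% cell loss; inconclusive means no rule given, readout overlaps actives, possibly toxicity-flagged; inactive means the rest, including those meeting only one limit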
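Test system: HUVEC; input: 3,000 HUVEC/well; measured by: immunofluorescence imaging; read-out: % PE-positive cells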
Active calls of the source: *; ! = not active in a repeat. The list is not random: actives were taken first. Their share in the collection is about 2%.

For CCCC#Cc1ccc2c(c1)O[C@H](CN(C)S(=O)(=O)c1cccc(OC)c1)[C@@H](C)CN([C@H](C)CO)S2(=O)=O the results were Xi reactivation 0 and E-selectin induc 0.
C[C@H](CO)N1C[C@H](C)[C@@H](CN(C)Cc2ccc3c(c2)OCO3)Oc2c(NC(=O)C3CCCCC3)cccc2C1=O was read as Xi reactivation 0, DENV2 CPE 122*!, S100A4 inh HTS 16 and E-selectin induc 0.
`CCCCCCCCCCCCOC1OC(CO)C(O)C(O)C1NC(C)=O` (stereo not drawn) gave Xi reactivation 0, DENV2 CPE 23* and S100A4 inh HTS -4.
Screening CCCNC(=O)N1C[C@@H](O)COC[C@@H]2O[C@H](CC(=O)N3CCOCC3)CC[C@H]21 returned Xi reactivation 0, DENV2 CPE -10, S100A4 inh HTS -2 and E-selectin induc 0.
`C[C@H](CO)N1C[C@H](C)[C@H](CN(C)S(=O)(=O)c2cn(C)cn2)Oc2c(NC(=O)CCCCCC(=O)Nc3ccccc3N)cccc2C1=O` gave Xi reactivation 0, DENV2 CPE -5, S100A4 inh HTS 1 and E-selectin induc -3.
CCCNC(=O)N1CCC2(CC1)CN(Cc1ccccn1)[C@@H](CO)c1c2c2ccc(OC)cc2n1C was read as Xi reactivation 0, DENV2 CPE 71*, S100A4 inh HTS -5 and E-selectin induc 0.
`ON(CCc1ccncc1)Cc1ccccc1` gave Xi reactivation 0, DENV2 CPE 14, S100A4 inh HTS 72* and E-selectin induc -1.
Screening C[C@@H]1CN([C@H](C)CO)C(=O)c2cc(C3=CCCC3)cnc2O[C@H]1CN(C)C(=O)C1CCCCC1 returned Xi reactivation 0, DENV2 CPE -2, S100A4 inh HTS 4 and E-selectin induc 0.
For C[C@@H]1CN([C@H](C)CO)C(=O)c2cc(NC(=O)Cc3cn(C)c4ccccc34)ccc2O[C@H]1CN(C)Cc1ccc(Cl)c(Cl)c1 the results were Xi reactivation -1, DENV2 CPE 0, S100A4 inh HTS 2 and E-selectin induc 51*.
`COCC#Cc1cnc2c(c1)C(=O)N([C@@H](C)CO)C[C@H](C)[C@@H](CN(C)C(=O)Cc1ccncc1)O2` gave Xi reactivation 0, DENV2 CPE -8, S100A4 inh HTS -3 and E-selectin induc 0.
Cc1cc(N2CCN(CC(C)(C)O)C[C@H]2C)ccc1N1CCN(CC(C)(C)O)[C@H](C)C1 was read as Xi reactivation 0, DENV2 CPE -3, S100A4 inh HTS 14 and E-selectin induc 0.
Screening C[C@H]1CN([C@@H](C)CO)C(=O)c2cccc(NC(=O)C3CC3)c2O[C@H]1CN(C)Cc1ccccc1 returned Xi reactivation 0, DENV2 CPE inconclusive, S100A4 inh HTS 2 and E-selectin induc 27*.
For C[C@H]1CN([C@@H](C)CO)C(=O)c2cccc(NC(=O)C3CCCCC3)c2O[C@H]1CN(C)Cc1ccc2c(c1)OCO2 the results were Xi reactivation -1, DENV2 CPE 23*, S100A4 inh HTS -26 and E-selectin induc 1.
For O=C(c1cc2c(c(-c3cccc(Br)c3)n1)[C@@H](CCO)NC2)N1CCCCC1 the results were Xi reactivation 0 and E-selectin induc 132*.
Screening F[B-](F)(F)COc1ccccc1 returned Xi reactivation 0, DENV2 CPE 36* and S100A4 inh HTS 5.
Nc1cc2[nH]c(=O)c3ccccc3c2cc1[N+](=O)[O-] was read as Xi reactivation 0, DENV2 CPE -11, S100A4 inh HTS 4 and E-selectin induc 0.
`C=CCNC(=O)[C@H]1[C@@H]2C(=O)O[C@@H](c3ccccc3)[C@@H](c3ccccc3)N2[C@@H](c2ccc(O)cc2)[C@]12C(=O)Nc1ccc(C#CCCO)cc12` gave DENV2 CPE -8 and S100A4 inh HTS 6.
For CCn1c(CCNS(=O)(=O)c2ccccc2Br)nnc1SC the results were Xi reactivation 0, DENV2 CPE 3 and S100A4 inh HTS -2.
Screening O=C(Nc1ccc(F)cc1)N1CCCCN2[C@H](CO)[C@H](c3ccc(-c4ccncc4)cc3)[C@H]2C1 returned Xi reactivation 0, DENV2 CPE -10, S100A4 inh HTS 5 and E-selectin induc 0.
For COc1cccc(C(=O)c2c(-c3ccccc3)ncc3cc(OC)c(OC)cc23)c1 the results were Xi reactivation inconclusive, DENV2 CPE 27*, S100A4 inh HTS 1 and E-selectin induc 0.
`CCS(=O)(=O)Nc1ccc2c(c1)C(=O)N(C)C[C@H](OC)[C@H](C)CN(C(C)=O)[C@H](C)CO2` gave Xi reactivation 0, DENV2 CPE 24*, S100A4 inh HTS 9 and E-selectin induc 0.
Screening O=C(C[C@H]1CC[C@@H]2[C@H](COC[C@@H](O)CN2C(=O)c2cccnc2)O1)NCc1ccc(-c2ccccc2)cc1 returned Xi reactivation 0, DENV2 CPE 23*, S100A4 inh HTS -27 and E-selectin induc 0.
`C[C@@H]1CN([C@@H](C)CO)C(=O)c2cccc(NS(C)(=O)=O)c2O[C@H]1CN(C)Cc1ccc(Oc2ccccc2)cc1` gave Xi reactivation 0, DENV2 CPE -13, S100A4 inh HTS 7 and E-selectin induc 18.
For CN(C)N1C(N)=C(C#N)C(c2ccc(F)cc2)C2=C1CC(C)(C)CC2=O (stereo not drawn) the results were Xi reactivation 0, DENV2 CPE 9, S100A4 inh HTS 4 and E-selectin induc 0.
Screening CCCCn1c(=O)cc(C)n(-c2ccccc2)c1=O returned Xi reactivation 0, DENV2 CPE 2, S100A4 inh HTS -3 and E-selectin induc 2.
Screening COC(=O)C1=C(C)N(Cc2ccc(Br)cc2)C(=S)NC1c1ccc(F)cc1 (stereo not drawn) returned Xi reactivation 0, DENV2 CPE -7, S100A4 inh HTS 19 and E-selectin induc 0.
C=CCCC1CN(Cc2ccc(OC)cc2)S(=O)(=O)c2c(cccc2N2CCCC2)O1 (stereo not drawn) was read as Xi reactivation 0, DENV2 CPE -4, S100A4 inh HTS -3 and E-selectin induc 0.
Screening COc1cccc([C@@H]2CC=C(C(=O)O)[C@H](c3ccccc3F)N2S(=O)(=O)c2ccc(C)cc2)c1 returned Xi reactivation 0, DENV2 CPE 21* and S100A4 inh HTS -2.
